ChEMBL document CHEMBL1129419, “1-Aminocyclobutanecarboxylic acid derivatives as novel structural elements in bioactive peptides: application to tuftsin analogs” (J Med Chem, 1996)
Where a SMILES comes first, the peptide text is derived from it.

Key:
[1] = Compound was evaluated for the secretion of interleukin-6 (IL-6) by macrophages incubated in the presence of antigen Keyhole Limpet Hemocyanin (KLH) at concentration of 2 x 10E-8 M; type: functional
Summary of the method: (§1)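 Thioglycollate-elicited peritoneal macrophages from (BALB/c x C3H.eb)F1 mice (6-8 weeks), >90% pure, cultured at 10⁶/mL in DMEM for 48 h at 37 °C, 5% CO₂. Incubated 20 h in triplicate with KLH plus peptide (2 × 10^-7 to 2 × 10^-9 M). Pooled supernatants were assayed for IL-6 by B9 hybridoma proliferation ([³H]thymidine, 2-fold dilutions), giving arbitrary units with KLH alone set at 1000 units. Three experiments were averaged.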

[2] = Compound was evaluated for the secretion of interleukin-6 (IL-6) by macrophages incubated in the presence of antigen Keyhole Limpet Hemocyanin (KLH) at concentration of 2 x 10E-7 M; type: functional; summary of the method: as §1
[3] = Compound was evaluated for the secretion of interleukin-6 (IL-6) by macrophages incubated in the presence of antigen Keyhole Limpet Hemocyanin (KLH) at concentration of 2 x 10E-9 M; type: functional; summary of the method: as §1
[4] = Plasma half life of compound reported; type: ADME, cell-free
Summary of the method: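 Peptide (0.5 mg) was incubated in 0.5 mL human serum at 37 °C. Aliquots were taken at 0-240 min, boiled at 90-95 °C for 5 min, diluted with water and centrifuged. Intact peptide was quantified by isocratic RP-HPLC at 220 nm, with peak area referenced to an internal serum peak and time 0 set at 100%. Half-life was read from the degradation time course.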

| SMILES | T1/2 [4] | half-life [4] | Secretion [1] | Secretion [2] | Secretion [3] |
| --- | --- | --- | --- | --- | --- |
| C[C@@H](O)[C@H](N)C(=O)N[C@@H](CCCCN)C(=O)N1CCC[C@H]1C(=O)N[C@@H](CCCN=C(N)N)C(=O)O (H-TKPR-OH) | – | – | 42% | 78% | 32% |
| C[C@@H](O)[C@H](N)C(=O)N[C@]1(C(=O)N2CCC[C@H]2C(=O)N[C@@H](CCCN=C(N)N)C(=O)O)C[C@@H](CN)C1 | – | – | 54% | 68% | – |
| C[C@@H]1CC[C@]1(NC(=O)[C@H](CCCCN)NC(=O)[C@@H](N)[C@@H](C)O)C(=O)N[C@@H](CCCNC(=N)N)C(=O)O (stereo in doubt; 27b) | 15 min | – | – | – | – |
| C[C@@H]1CC[C@]1(NC(=O)[C@H](CCCCN)NC(=O)[C@@H](N)[C@@H](C)O)C(=O)N[C@@H](CCCNC(=N)N)C(=O)O (stereo in doubt; 27) | – | – | – | 30% | – |
| NCCCC[C@H](NC(=O)[C@]1(N)C[C@H](CO)C1)C(=O)N1CCC[C@H]1C(=O)N[C@@H](CCCN=C(N)N)C(=O)O | – | – | 29% | 125% | – |
| C[C@@H]1CC[C@]1(NC(=O)[C@H](CCCCN)NC(=O)[C@@H](N)[C@@H](C)O)C(=O)N[C@@H](CCCNC(=N)N)C(=O)O (stereo in doubt; 27a) | – | 25 min | 95% | 141% | – |

Continued, in another order:

| T1/2 [4] | half-life [4] | SMILES | Secretion [1] | Secretion [2] | Secretion [3] |
| --- | --- | --- | --- | --- | --- |
| – | 13 min | C[C@@H](O)[C@H](N)C(=O)NC1(C(=O)N2CCC[C@H]2C(=O)N[C@@H](CCCN=C(N)N)C(=O)O)CC(CCN)C1 (some centres undefined) | – | – | – |
| – | 11 min | C[C@@H](O)[C@H](N)C(=O)N[C@@H](CCCCN)C(=O)N1CCC[C@H]1C(=O)N[C@]1(C(=O)O)C[C@@H](CN=C(N)N)C1 | – | – | – |
